In publication PMC12166265 (Clinical Pharmacology and Therapeutics, 2025):
Where two headings read alike, the source gives them in different places.

Experiments:
[1] = format: in vivo, human; details: for Effect of eltrombopag administration on plasma concentrations (in words): eltrombopag 75 mg daily for 5 days
[2] = tested on: ABCG2 p.Q141K variant; format: in vivo, human
How it was run: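 Open-label fixed-sequence crossover in 11 healthy non-smoking adults aged 18–64. Single oral rosuvastatin 10 mg given after an overnight fast, with fasting continued 4 h. Heparinised venous plasma was stored at −70°C and analysed by LC–MS. ABCG2 c.421C>A was genotyped blind by PCR and Sanger sequencing. Nine CC and two CA subjects were compared at T = 0 h and by noncompartmental PK, using log-transformed geometric means and unpaired t-tests.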

[3] = tested on: BCRP; details: 14 healthy males, BMS-986371; cited from earlier work
[4] = rosuvastatin + eltrombopag arm, geometric mean (90% CI)
[5] = rosuvastatin alone arm, geometric mean (90% CI)
[6] = both, human, plasma, oral, 10 mg
[7] = both, human, plasma, oral, 10 mg, AUC0−4, rosuvastatin alone arm, geometric mean (90% CI)
[8] = both, human, plasma, oral, AUC0−4, rosuvastatin + eltrombopag arm, geometric mean (90% CI)
[9] = human, in vivo, listed as rosuvastatin

Coproporphyrin-III [CP‐III]
Effect of eltrombopag administration on plasma concentrations (in words) [1]: no effect | AUC0−24, geometric mean ratio (90% CI) of rosuvastatin + eltrombopag arm to rosuvastatin alone arm ([1]; human, in vivo): 0.93 (0.80–1.08); P = 0.44 | C0, geometric mean ratio (90% CI) of rosuvastatin + eltrombopag arm to rosuvastatin alone arm ([1]; human, in vivo): 0.75 (0.64–0.88); P = 0.01 | Cmax, geometric mean ratio (90% CI) of rosuvastatin + eltrombopag arm to rosuvastatin alone arm ([1]; human, in vivo): 0.83 (0.70–0.98); P = 0.08 | AUC0−24 [1, 4]: 1.70 (1.46–1.99) nM*h | C0 [1, 4]: 0.09 nM | Cmax [1, 4]: 0.11 nM | AUC0−24 [1, 5]: 1.83 (1.60–2.09) nM*h | C0 [1, 5]: 0.12 nM | Cmax [1, 5]: 0.13 nM

CC(C)c1nc(N(C)S(C)(=O)=O)nc(-c2ccc(F)cc2)c1/C=C/[C@@H](O)C[C@@H](O)CC(=O)O [Rosuvastatin, reference compound]
AUC0–4, fold higher in p.Q141K variant vs reference allele ([2]; rosuvastatin 10 mg): 2.9 fold | AUC0–INF, fold higher in p.Q141K variant vs reference allele ([2]; rosuvastatin 10 mg): 2.6 fold | Cmax, fold higher in p.Q141K variant vs reference allele ([2]; rosuvastatin 10 mg): 2.4 fold | AUC(0-inf) ([1]; both, human, plasma, oral): 116 ng·h/mL | CL/F ([1]; both, human, plasma, oral): 19.7 mL/min/kg | Cmax ([1]; both, human, plasma, oral): 10.9 ng/mL | half-life ([1]; both, human, plasma, oral): 8.8 h | AUC(0-inf) [1, 6]: 69.1 ng·h/mL | CL/F [1, 6]: 32.7 mL/min/kg | Cmax [1, 6]: 5.4 ng/mL | half-life [1, 6]: 10.4 h | AUC(0-t) [1, 7]: 11.8 ng·h/mL | AUC(0-t) [1, 8]: 25 ng·h/mL | AUC0−4, geometric mean ratio (90% CI) of rosuvastatin + eltrombopag arm to rosuvastatin alone arm ([1]; human, in vivo): 2.12 (1.71–2.62); P = 0.002 | AUC0−INF, geometric mean ratio (90% CI) of rosuvastatin + eltrombopag arm to rosuvastatin alone arm ([1]; human, in vivo): 1.80 (1.49–2.17); P = 0.002 | CL/F/kg, geometric mean ratio (90% CI) of rosuvastatin + eltrombopag arm to rosuvastatin alone arm ([1]; human, in vivo): 0.56 (0.46–0.67); P = 0.02 | Cmax, geometric mean ratio (90% CI) of rosuvastatin + eltrombopag arm to rosuvastatin alone arm ([1]; human, in vivo): 2.01 (1.59–2.53); P = 0.002 | T1/2, geometric mean ratio (90% CI) of rosuvastatin + eltrombopag arm to rosuvastatin alone arm ([1]; human, in vivo): 0.88 (0.78–0.99); P = 0.13 | V/F/kg, geometric mean ratio (90% CI) of rosuvastatin + eltrombopag arm to rosuvastatin alone arm ([1]; human, in vivo): 0.49 (0.38–0.63); P = 0.004 | AUC0−4, geometric mean ratio (90% CI) of rosuvastatin + eltrombopag arm to rosuvastatin alone arm [1, 9]: 2.1 | AUC0−INF, geometric mean ratio (90% CI) of rosuvastatin + eltrombopag arm to rosuvastatin alone arm [1, 9]: 1.8 | Cmax, geometric mean ratio (90% CI) of rosuvastatin + eltrombopag arm to rosuvastatin alone arm [1, 9]: twofold | Tmax ([1]; rosuvastatin + eltrombopag arm): 4 (3.5–5) h | V/F/kg [1, 4]: 14.9 (11.5–17.8) L/kg | V/F/kg ([1]; rosuvastatin + eltrombopag arm, geometric mean (90% CI), listed as rosuvastatin): 14.9 L/kg | Tmax ([1]; rosuvastatin alone arm): 5 (1.5–5) h | V/F/kg [1, 5]: 29.3 (22.8–37.7) L/kg | V/F/kg ([1]; rosuvastatin alone arm, geometric mean (90% CI), listed as rosuvastatin): 29.3 L/kg

Cc1cc2nc3c(=O)[nH]c(=O)nc-3n(C[C@H](O)[C@H](O)[C@H](O)CO)c2cc1C [Riboflavin]
Baseline concentrations, heterozygous p.Q141K vs homozygous reference allele ([2]; two p.Q141K (CA) vs nine REF (CC) individuals, T = 0 h): no association | C0 at 0 h ([1]; both, human, plasma, oral): 2.79 ng/mL | Cmax ([1]; both, human, plasma, oral): 3.61 ng/mL | AUC [1, 6]: 11.7 ng·h/mL | C0 at 0 h [1, 6]: 2.72 ng/mL | Cmax [1, 6]: 4.16 ng/mL | AUC(0-t) [1, 7]: 10.6 ng·h/mL | AUC(0-t) ([1]; both, human, plasma, oral, 10 mg, AUC0−24, rosuvastatin alone arm, geometric mean (90% CI)): 65.9 ng·h/mL | AUC(0-t) ([1]; both, human, plasma, oral, 10 mg, mean riboflavin AUC0−4, fasted state, rosuvastatin alone arm): 10.6 ng·h/mL | AUC(0-t) [1, 8]: 10.2 ng·h/mL | AUC(0-t) ([1]; both, human, plasma, oral, AUC0−24, rosuvastatin + eltrombopag arm, geometric mean (90% CI)): 65.6 ng·h/mL | AUC(0-t) ([1]; both, human, plasma, oral, mean riboflavin AUC0−4, fasted state, in the presence of eltrombopag): 9.7 ng·h/mL | Effect of eltrombopag administration on plasma concentrations (in words) [1]: did not lead to corresponding increases | Increase in riboflavin AUC0−4 [3]: 1.25 fold | Increase in riboflavin AUC0−24 [3]: 1.14 fold | Increase in riboflavin Cmax [3]: 1.11 fold

Coproporphyrin-I [CP‐I]
Effect of eltrombopag administration on plasma concentrations (in words) [1]: no effect | AUC0−24, geometric mean ratio (90% CI) of rosuvastatin + eltrombopag arm to rosuvastatin alone arm ([1]; human, in vivo): 0.96 (0.88–1.04); P = 0.50 | C0, geometric mean ratio (90% CI) of rosuvastatin + eltrombopag arm to rosuvastatin alone arm ([1]; human, in vivo): 0.90 (0.83–0.98); P = 0.05 | Cmax, geometric mean ratio (90% CI) of rosuvastatin + eltrombopag arm to rosuvastatin alone arm ([1]; human, in vivo): 0.95 (0.88–1.03); P = 0.33 | AUC0−24 [1, 4]: 16.2 (14.2–18.4) nM*h | C0 [1, 4]: 0.74 nM | Cmax [1, 4]: 0.89 nM | AUC0−24 [1, 5]: 16.9 (15.3–18.6) nM*h | C0 [1, 5]: 0.81 nM | Cmax [1, 5]: 0.93 nM
